pIC50: −log10 of the molar value.
Columns and labels:
FLT3-ITD = experiment: FLT3 degradation in FLT3-ITD positive AML lines; type: cell-based, human; settings: MOLM13-luc+ and MOLM14, 20 μM
[1] = system: FLT3-ITD+, D835Y+ AML primagraft; experiment: AML primagraft study in NSG mice; type: in vivo
Summary of the method: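 Primagraft mice got the test compound at 15 mg/kg IP once daily (n=3) or vehicle (n=3). Dosing began once disease was detectable by flow cytometry and ran for 21 days. Body weight was followed to judge tolerability.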

USP10 [2] = biological target: USP10 (Homo sapiens, UniProt Q14694); experiment: MALDI-TOF DUB assay with diubiquitin as substrate, dose response; type: biochemical; settings: read-out: USP10 IC50
Chain of USP10 (Homo sapiens, UniProt Q14694) (Q14694 whole entry): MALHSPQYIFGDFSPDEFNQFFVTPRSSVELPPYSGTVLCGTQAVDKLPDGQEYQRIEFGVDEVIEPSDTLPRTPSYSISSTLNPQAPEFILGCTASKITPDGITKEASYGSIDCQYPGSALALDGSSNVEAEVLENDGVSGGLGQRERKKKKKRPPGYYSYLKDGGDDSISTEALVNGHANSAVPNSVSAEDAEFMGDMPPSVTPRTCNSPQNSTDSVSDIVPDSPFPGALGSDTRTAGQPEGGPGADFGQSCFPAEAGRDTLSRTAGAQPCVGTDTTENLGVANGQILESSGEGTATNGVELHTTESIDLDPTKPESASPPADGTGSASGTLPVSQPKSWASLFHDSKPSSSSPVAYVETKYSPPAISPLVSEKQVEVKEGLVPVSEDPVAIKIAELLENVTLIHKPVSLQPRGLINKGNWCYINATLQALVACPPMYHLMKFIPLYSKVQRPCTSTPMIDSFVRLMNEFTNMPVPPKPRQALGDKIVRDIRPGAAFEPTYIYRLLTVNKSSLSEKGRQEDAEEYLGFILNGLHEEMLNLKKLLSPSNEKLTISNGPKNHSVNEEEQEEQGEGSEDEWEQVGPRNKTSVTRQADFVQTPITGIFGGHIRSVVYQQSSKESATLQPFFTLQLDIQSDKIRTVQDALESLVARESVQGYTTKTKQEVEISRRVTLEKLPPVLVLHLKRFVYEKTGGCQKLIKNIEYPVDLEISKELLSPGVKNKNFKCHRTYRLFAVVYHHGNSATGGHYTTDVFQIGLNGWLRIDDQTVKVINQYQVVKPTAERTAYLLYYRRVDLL
Summary of the method: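 Human USP10 was freshly diluted in 40mM Tris–HCl pH 7.6, 5mM DTT, 0.005% BSA and pre-incubated with test compound for 30 min at room temperature. Di-ubiquitin topoisomers (K63, K48, K11, M1) at 1.5 μM were added, incubated 30 min at room temperature, then stopped with TFA at 2% (v/v) final. Cleavage was read by MALDI-TOF.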

Beclin-1 = Beclin-1 and FLT3 protein levels; type: cell-based
[3] = system: FLT3-ITD positive primary AML patient cells and primagraft cells; experiment: Ex vivo treatment of AML patient samples and primagrafts; type: cell-based, human; settings: 21 hours, 20 μM
wt FLT3 = experiment: FLT3 protein levels in Ba/F3-wtFLT3 cells; type: cell-based, murine
[4] = system: Ba/F3-FLT3-ITD-luc+ cells; experiment: Non-invasive in vivo bioluminescence model of leukemia
[5] = system: Ba/F3-FLT3-ITD and Ba/F3-FLT3-D835Y cells; experiment: Proliferation of mutant FLT3-positive Ba/F3 cells; type: cell-based, murine
USP10 [6] = experiment: Competitive activity-based protein profiling with HA-Ub-VS in cells; type: cell-based; settings: lysates from live treated cells (Ba/F3-FLT3-ITD, MOLM14)
[7] = 50 mg/kg twice daily IP, 4 days, pilot study

| Molecule | FLT3 degradation (FLT3-ITD) | FLT3 signal in mouse bone marrow lysates (immunoblot) ([1]; 15 mg/kg IP 1X daily, 21 days) | tolerability ([1]; 15mg/kg, 21 day treatment) | average weight loss ([1]; 15mg/kg, 21 days, same for vehicle-treated) [g] | pIC50 (USP10 [2]) | protein levels of Beclin-1 (Beclin-1; 10 μM, MOLM14 cells) | FLT3 levels via immunoblotting [3] | FLT3 protein levels (wt FLT3) | leukemia burden compared to vehicle (in vivo bioluminescence) ([4]; 50 mg/kg IP twice daily or oral gavage once daily, 4–6 days of treatment) | lower percentage of FLT3 expression in bone marrow vs vehicle (flow cytometry) [4, 7] | reduction in luciferase-positive signal in bone marrow vs vehicle [4, 7] | difference in weight vs vehicle-treated mice ([4]; treated for up to 11 days) | protein levels of Beclin-1 and FLT3 (Beclin-1; 20 μM, Ba/F3-FLT3-ITD and MOLM14 cells) | EC50 for inhibition of proliferation [5] | inhibitor concentration blocking USP10 labeling by HA-Ub-VS (USP10 [6]) |
| --- | --- | --- | --- | --- | --- | --- | --- | --- | --- | --- | --- | --- | --- | --- | --- |
| CC(=O)c1cc([N+](=O)[O-])c(Sc2ccc(F)cc2F)s1 [P22077] | strongly induced FLT3 degradation | undetectable | generally well tolerated | 2 to 3 | 5.22 | strongly decreased | strong reduction in FLT3 | unchanged | statistically significant decrease | approximately 2 fold | approximately 2 fold | no significant difference | – | – | – |
| HBX19818 | strongly induced FLT3 degradation | – | – | – | 4.85 | – | strong reduction in FLT3 | unchanged | – | – | – | – | strongly decreased | single digit micromolar range | low micromolar range |

From article PMC6314479 (Nature chemical biology, 2017)
